In paper PMC7668563 (International journal of molecular biology (Edmond, Okla.), 2020):
Like-named read-outs stand apart in the source and are kept apart here.

Experiments:
[1] = target: T1, apo-human transferrin (apo-hTf) (Homo sapiens, UniProt P02787); experiment: Fluorescence quenching of apo-hTf; format: binding; details: for biomolecular quenching rate constant kq: kq=Ksv/τ0; for Stern-Volmer quenching constant Ksv / number of binding sites n: pH 7.4; for quenching association constant Ka: pH 7.4, modified Stern-Volmer
T1 sequence (P02787 20-698): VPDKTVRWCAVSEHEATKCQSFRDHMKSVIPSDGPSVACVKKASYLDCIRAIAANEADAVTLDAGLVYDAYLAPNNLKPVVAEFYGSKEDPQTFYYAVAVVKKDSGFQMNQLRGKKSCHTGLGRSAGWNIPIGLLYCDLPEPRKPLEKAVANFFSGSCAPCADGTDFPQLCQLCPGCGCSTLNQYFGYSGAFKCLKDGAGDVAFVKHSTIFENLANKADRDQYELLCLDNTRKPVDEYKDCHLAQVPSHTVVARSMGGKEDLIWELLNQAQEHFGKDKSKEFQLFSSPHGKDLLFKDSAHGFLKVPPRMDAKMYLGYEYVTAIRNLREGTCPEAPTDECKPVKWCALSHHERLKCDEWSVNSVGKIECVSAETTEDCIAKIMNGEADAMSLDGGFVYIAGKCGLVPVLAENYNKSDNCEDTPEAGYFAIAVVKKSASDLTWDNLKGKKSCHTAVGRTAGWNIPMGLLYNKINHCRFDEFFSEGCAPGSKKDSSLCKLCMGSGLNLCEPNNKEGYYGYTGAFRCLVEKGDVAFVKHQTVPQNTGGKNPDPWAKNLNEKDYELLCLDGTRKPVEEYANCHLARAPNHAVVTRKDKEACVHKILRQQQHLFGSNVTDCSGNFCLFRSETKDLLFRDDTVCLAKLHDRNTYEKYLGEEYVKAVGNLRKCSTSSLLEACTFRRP
Method in brief: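 Intrinsic fluorescence of apo-hTf in Tris-HCl pH 7.4 was titrated with test compound (Tris-HCl/2% DMSO). Conditions: excitation 280 nm, emission 290–500 nm, slits 10/5 nm, 1.0 cm quartz cell, at 296, 303, 310 and 317 K, triplicate titrations. Intensities were corrected for inner filter effect using absorbances at excitation and emission wavelengths. Ksv came from Stern-Volmer plots of F0/F vs [Q]; kq = Ksv/τ0 (τ0 ~1.0×10−8); Ka and n came from the modified Stern-Volmer equation.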

[2] = target: T1, apo-human transferrin (apo-hTf); experiment: UV-Vis absorbance titration of apo-hTf; format: binding; details: for Ka at 280 nm: absorbance at 280 nm; for Association constants, Ka, 280 nm: absorbance of apo-hTf at 280 nm
[3] = target: T1, apo-human transferrin (apo-hTf); experiment: Fluorescence resonance energy transfer; format: binding; details: for Förster critical energy transfer distance R0 / binding distance r (donor-acceptor): k^2=2/3, n=1.336, ØD=0.118; for efficiency of energy transfer E: room temperature, 1.0×10^−5 mol L^−1 each
Method in brief: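 Emission spectrum of 1.0×10−5 mol L−1 apo-hTf and absorption spectrum of 1.0×10−5 mol L−1 test compound were recorded in 20 mM Tris-HCl pH 7.4 at room temperature, 260–450 nm, and their spectral overlap determined. E was calculated from apo-hTf fluorescence without and with equimolar test compound. R0 and donor–acceptor distance r came from Förster equations.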

[4] = target: T1, apo-human transferrin (apo-hTf); experiment: Far-UV circular dichroism titration of apo-hTf, secondary structure content
Method in brief: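 Apo-hTf (4.0×10−7 mol L−1) in 2 mM Tris-HCl pH 7.4 was titrated with a 1.0×10−3 mol L−1 stock of test compound in Tris-HCl/2% DMSO, to final 0–2.4×10−6 mol L−1. Far-UV CD was recorded from 190–250 nm under nitrogen in a 1.0 cm cell: six scans at 100 nm/min. Baseline was buffer ± DMSO at room temperature. α-Helix was derived from MRE at 208 nm; β-sheet and random coil by the CD-RRG method.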

[5] = tested on: human colorectal adenocarcinoma cell line, HT-29; details: cited from earlier work
[6] = tested on: human breast adenocarcinoma cell line, MCF-7; details: cited from earlier work
[7] = target: T1, apo-human transferrin (apo-hTf); experiment: Thermodynamic parameters of apo-hTf complex formation; format: binding; details: for ∆H° / ∆S°: pH 7.4, from Ksv at 296-317 K
Method in brief: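 Ksv values were obtained from apo-hTf fluorescence quenching at pH 7.4 at 296, 303, 310 and 317 K. ΔH°, ΔS° and ΔG° were derived from linear regression of ln(Ksv) vs 1/T (Van't Hoff equation).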

With `[Cl-].[Cl-].[Ti+4].c1cc[cH-]c1.c1cc[cH-]c1` [Cp2TiCl2, titanocene dichloride] the “biomolecular quenching rate constant kq” value ([1]; 296 K) was 1.53e+11 M⁻¹ s⁻¹, the “Stern-Volmer quenching constant Ksv” value ([1]; 296 K) was 1530 M⁻¹ and the “number of binding sites n” value ([1]; 296 K) was 1.11. The “quenching association constant Ka” value ([1]; 296 K) was 4500 M⁻¹, the “biomolecular quenching rate constant kq” value ([1]; 303 K) was 1.68e+11 M⁻¹ s⁻¹ and the “Stern-Volmer quenching constant Ksv” value ([1]; 303 K) was 1680 M⁻¹. The “number of binding sites n” value ([1]; 303 K) was 1.09, the “quenching association constant Ka” value ([1]; 303 K) was 4100 M⁻¹ and the “biomolecular quenching rate constant kq” value ([1]; 310 K) was 1.76e+11 M⁻¹ s⁻¹. The “Stern-Volmer quenching constant Ksv” value ([1]; 310 K) was 1760 M⁻¹, the “number of binding sites n” value ([1]; 310 K) was 1.07 and the “quenching association constant Ka” value ([1]; 310 K) was 3600 M⁻¹. The “biomolecular quenching rate constant kq” value ([1]; 317 K) was 1.93e+11 M⁻¹ s⁻¹, the “Stern-Volmer quenching constant Ksv” value ([1]; 317 K) was 1930 M⁻¹ and the “number of binding sites n” value ([1]; 317 K) was 1.05. The “quenching association constant Ka” value ([1]; 317 K) was 3100 M⁻¹, the “Ka at 280 nm” value [2] was 2890 M⁻¹ and the “Association constants, Ka, 280 nm” value ([2]; pH 7.4) was 2.89 10^3 M^−1. For the same compound, the “Förster critical energy transfer distance R0” value [3] was 5.03 nm, the “binding distance r (donor-acceptor)” value [3] was 6.77 nm and the “efficiency of energy transfer E” value [3] was 0.144. For the same compound, the “other secondary structure content of apo-hTf” value ([4]; compound concentration 0.4 (M)) was 18.9%, the “random coil content of apo-hTf” value ([4]; compound concentration 0.4 (M)) was 33.8% and the “α-helix content of apo-hTf” value ([4]; compound concentration 0.4 (M)) was 29.3%. For the same compound, the “β-sheet content of apo-hTf” value ([4]; compound concentration 0.4 (M)) was 18%, the “other secondary structure content of apo-hTf” value ([4]; compound concentration 0.8 (M)) was 18.9% and the “random coil content of apo-hTf” value ([4]; compound concentration 0.8 (M)) was 33.8%. For the same compound, the “α-helix content of apo-hTf” value ([4]; compound concentration 0.8 (M)) was 29.1%, the “β-sheet content of apo-hTf” value ([4]; compound concentration 0.8 (M)) was 18.2% and the “other secondary structure content of apo-hTf” value ([4]; compound concentration 1.2 (M)) was 18.8%. For the same compound, the “random coil content of apo-hTf” value ([4]; compound concentration 1.2 (M)) was 33.9%, the “α-helix content of apo-hTf” value ([4]; compound concentration 1.2 (M)) was 29% and the “β-sheet content of apo-hTf” value ([4]; compound concentration 1.2 (M)) was 18.3%. For the same compound, the “other secondary structure content of apo-hTf” value ([4]; compound concentration 1.6 (M)) was 18.9%, the “random coil content of apo-hTf” value ([4]; compound concentration 1.6 (M)) was 33.9% and the “α-helix content of apo-hTf” value ([4]; compound concentration 1.6 (M)) was 28.8%. For the same compound, the “β-sheet content of apo-hTf” value ([4]; compound concentration 1.6 (M)) was 18.4%, the “other secondary structure content of apo-hTf” value ([4]; compound concentration 2 (M)) was 18.9% and the “random coil content of apo-hTf” value ([4]; compound concentration 2 (M)) was 34%. For the same compound, the “α-helix content of apo-hTf” value ([4]; compound concentration 2 (M)) was 28.6%, the “β-sheet content of apo-hTf” value ([4]; compound concentration 2 (M)) was 18.5% and the “other secondary structure content of apo-hTf” value ([4]; compound concentration 2.4 (M)) was 19%. The “random coil content of apo-hTf” value ([4]; compound concentration 2.4 (M)) was 34%, the “α-helix content of apo-hTf” value ([4]; compound concentration 2.4 (M)) was 28.4% and the “β-sheet content of apo-hTf” value ([4]; compound concentration 2.4 (M)) was 18.6%. For the same compound, the IC50 ([5]; read-out: IC50 (±SD), HT-29, ref 82) was 413 µM, the IC50 ([6]; read-out: IC50 (±SD), MCF-7, ref 82) was 570 µM and the “∆G°” value ([7]; 296 K) was -4.316 kcal/mol. The “∆G°” value ([7]; 303 K) was -4.465 kcal/mol, the “∆G°” value ([7]; 310 K) was -4.613 kcal/mol and the “∆G°” value ([7]; 317 K) was -4.761 kcal/mol. The “∆H°” value [7] was 1.94 kcal/mol and the “∆S°” value [7] was 88.48 J/mol K.
With `[Cl-].[Cl-].[Mo+4].c1cc[cH-]c1.c1cc[cH-]c1` [Cp2MoCl2] the “biomolecular quenching rate constant kq” value ([1]; 296 K) was 1.51e+11 M⁻¹ s⁻¹, the “Stern-Volmer quenching constant Ksv” value ([1]; 296 K) was 1510 M⁻¹ and the “number of binding sites n” value ([1]; 296 K) was 1.26. For the same compound, the “quenching association constant Ka” value ([1]; 296 K) was 19300 M⁻¹, the “biomolecular quenching rate constant kq” value ([1]; 303 K) was 1.59e+11 M⁻¹ s⁻¹ and the “Stern-Volmer quenching constant Ksv” value ([1]; 303 K) was 1590 M⁻¹. For the same compound, the “number of binding sites n” value ([1]; 303 K) was 1.23, the “quenching association constant Ka” value ([1]; 303 K) was 15800 M⁻¹ and the “biomolecular quenching rate constant kq” value ([1]; 310 K) was 1.81e+11 M⁻¹ s⁻¹. For the same compound, the “Stern-Volmer quenching constant Ksv” value ([1]; 310 K) was 1810 M⁻¹, the “number of binding sites n” value ([1]; 310 K) was 1.19 and the “quenching association constant Ka” value ([1]; 310 K) was 12100 M⁻¹. For the same compound, the “biomolecular quenching rate constant kq” value ([1]; 317 K) was 2.05e+11 M⁻¹ s⁻¹, the “Stern-Volmer quenching constant Ksv” value ([1]; 317 K) was 2050 M⁻¹ and the “number of binding sites n” value ([1]; 317 K) was 1.16. For the same compound, the “quenching association constant Ka” value ([1]; 317 K) was 9500 M⁻¹, the “Ka at 280 nm” value [2] was 3060 M⁻¹ and the “Ka at 361 nm” value ([2]; absorbance at 361 nm) was 3090 M⁻¹. For the same compound, the “Association constants, Ka, 280 nm” value ([2]; pH 7.4) was 3.06 10^3 M^−1, the “Association constants, Ka, 361 nm” value ([2]; absorbance of apo-hTf at 361 nm, pH 7.4) was 3.09 10^3 M^−1 and the “Förster critical energy transfer distance R0” value [3] was 3.38 nm. The “binding distance r (donor-acceptor)” value [3] was 4.44 nm, the “efficiency of energy transfer E” value [3] was 0.162 and the “other secondary structure content of apo-hTf” value ([4]; compound concentration 0.4 (M)) was 19.3%. For the same compound, the “random coil content of apo-hTf” value ([4]; compound concentration 0.4 (M)) was 33.9%, the “α-helix content of apo-hTf” value ([4]; compound concentration 0.4 (M)) was 28.7% and the “β-sheet content of apo-hTf” value ([4]; compound concentration 0.4 (M)) was 18.1%. For the same compound, the “other secondary structure content of apo-hTf” value ([4]; compound concentration 0.8 (M)) was 19.4%, the “random coil content of apo-hTf” value ([4]; compound concentration 0.8 (M)) was 34% and the “α-helix content of apo-hTf” value ([4]; compound concentration 0.8 (M)) was 28.3%. The “β-sheet content of apo-hTf” value ([4]; compound concentration 0.8 (M)) was 18.3%, the “other secondary structure content of apo-hTf” value ([4]; compound concentration 1.2 (M)) was 19.9% and the “random coil content of apo-hTf” value ([4]; compound concentration 1.2 (M)) was 34.1%. The “α-helix content of apo-hTf” value ([4]; compound concentration 1.2 (M)) was 27.6%, the “β-sheet content of apo-hTf” value ([4]; compound concentration 1.2 (M)) was 18.4% and the “other secondary structure content of apo-hTf” value ([4]; compound concentration 1.6 (M)) was 20%. For the same compound, the “random coil content of apo-hTf” value ([4]; compound concentration 1.6 (M)) was 34.3%, the “α-helix content of apo-hTf” value ([4]; compound concentration 1.6 (M)) was 27.1% and the “β-sheet content of apo-hTf” value ([4]; compound concentration 1.6 (M)) was 18.6%. The “other secondary structure content of apo-hTf” value ([4]; compound concentration 2 (M)) was 20.1%, the “random coil content of apo-hTf” value ([4]; compound concentration 2 (M)) was 34.5% and the “α-helix content of apo-hTf” value ([4]; compound concentration 2 (M)) was 26.5%. The “β-sheet content of apo-hTf” value ([4]; compound concentration 2 (M)) was 18.9%, the “other secondary structure content of apo-hTf” value ([4]; compound concentration 2.4 (M)) was 20.2% and the “random coil content of apo-hTf” value ([4]; compound concentration 2.4 (M)) was 34.7%. For the same compound, the “α-helix content of apo-hTf” value ([4]; compound concentration 2.4 (M)) was 25.8%, the “β-sheet content of apo-hTf” value ([4]; compound concentration 2.4 (M)) was 19.3% and the IC50 ([5]; read-out: IC50 (±SD), HT-29, ref 21) was 2600 µM. For the same compound, the “IC50 (±SD), MCF-7” value [6] was “proliferative activity”, the “IC50 (±SD), MCF-7” value ([6]; listed as Cp^2MoCl^2) was “Proliferative[21],[68]” and the “∆G°” value ([7]; 296 K) was -4.293 kcal/mol. The “∆G°” value ([7]; 303 K) was -4.46 kcal/mol, the “∆G°” value ([7]; 310 K) was -4.625 kcal/mol and the “∆G°” value ([7]; 317 K) was -4.792 kcal/mol. For the same compound, the “∆H°” value [7] was 2.768 kcal/mol and the “∆S°” value [7] was 99.78 J/mol K.
